Laboratory results: ChEMBL document CHEMBL1177863, “Diorganotin(IV) derivatives of ONO tridentate Schiff base: synthesis, crystal structure, in vitro antimicrobial, anti-leishmanial and DNA binding studies” (Eur J Med Chem, 2010)
Converted amounts (≈) assume the structure as drawn.

Experiments:
Candida albicans = assay: Antifungal activity against Candida albicans ATCC 2192 at 200 ug/ml by agar tube dilution test; type: functional
Aspergillus flavus = assay: Antifungal activity against Aspergillus flavus ATCC 1030 at 200 ug/ml by agar tube dilution test; type: functional
Microsporum canis = assay: Antifungal activity against Microsporum canis ATCC 9865 at 200 ug/ml by agar tube dilution test; type: functional
Fusarium solani = assay: Antifungal activity against Fusarium solani ATCC 11712 at 200 ug/ml by agar tube dilution test; type: functional
Trichophyton longifusum = assay: Antifungal activity against Trichophyton longifusum ATCC 22397 at 200 ug/ml by agar tube dilution test; type: functional
Nakaseomyces glabratus = assay: Antifungal activity against Candida glabrata ATCC 90030 at 200 ug/ml by agar tube dilution test; type: functional
Leishmania major = assay: Antileishmanial activity against Leishmania major MHOM/PK/88/DESTO promastigotes by alamar blue assay; type: functional, organism-based
[1] = Toxicity against Artemia salina nauplii larvae; type: organism-based; conditions: in vivo, read-out: LD50 (the source's name)
In short: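 Brine shrimp lethality bioassay. LD50 was derived from the mortality data by Finney's probit analysis.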

Bacillus subtilis = assay: Antibacterial activity against Bacillus subtilis ATCC 11774 […] by agar well-diffusion method; type: functional
In short: (§1)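 Test compounds dissolved in DMSO at 1 mg mL-1 and applied in agar wells; imipenem reference at 10 mg/disc. Inhibition zone diameter was read and graded as 3-6 mm non-significant, 7-9 mm low, 10-12 mm good, and >12 mm significant.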

Staphylococcus aureus = assay: Antibacterial activity against Staphylococcus aureus ATCC 25923 […] by agar well-diffusion method; type: functional; in short: as §1
Escherichia coli = assay: Antibacterial activity against Escherichia coli ATCC 11229 […] by agar well-diffusion method; type: functional; in short: as §1
Shigella flexneri = assay: Antibacterial activity against Shigella flexneri ATCC 10782 […] by agar well-diffusion method; type: functional; in short: as §1
Pseudomonas aeruginosa = assay: Antibacterial activity against Pseudomonas aeruginosa ATCC 10145 […] by agar well-diffusion method; type: functional; in short: as §1
Salmonella enterica = assay: Antibacterial activity against Salmonella typhi ATCC 10749 at 10 mg/disk by agar well-diffusion method; type: functional, Salmonella enterica subsp. enterica serovar Typhi
In short: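 Agar well-diffusion assay with compounds at 1 mg mL-1 in DMSO. Imipenem served as the reference disc. The read-out is the inhibition zone diameter in mm, graded as 3-6 non-significant, 7-9 low, 10-12 good and >12 significant.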

O=CN/N=C/c1ccccc1O
inhibition at 200 µg/mL (Candida albicans): 0%
inhibition at 200 µg/mL (Aspergillus flavus): 40%
inhibition at 200 µg/mL (Microsporum canis): 0%
inhibition at 200 µg/mL (Fusarium solani): 0%
inhibition at 200 µg/mL (Trichophyton longifusum): 0%
inhibition at 200 µg/mL (Nakaseomyces glabratus): 0%
IC50 (Leishmania major): 24 mg/L (≈ 146 µM)

COc1cc([C@@H]2c3cc4c(cc3[C@@H](O[C@@H]3O[C@@H]5CO[C@@H](C)O[C@H]5[C@H](O)[C@H]3O)[C@H]3COC(=O)[C@H]23)OCO4)cc(OC)c1O [ETOPOSIDE]
LC50 [1]: 7.46 mg/L (≈ 12.7 µM)

C[C@@H](O)[C@H]1C(=O)N2C(C(=O)O)=C(SCCNC=N)C[C@H]12 [IMIPENEM ANHYDROUS]
diameter of the inhibition zone (DIZ) (Bacillus subtilis): 37 mm
diameter of the inhibition zone (DIZ) (Staphylococcus aureus): 26 mm
diameter of the inhibition zone (DIZ) (Escherichia coli): 30 mm
diameter of the inhibition zone (DIZ) (Shigella flexneri): 36 mm
diameter of the inhibition zone (DIZ) (Pseudomonas aeruginosa): 32 mm
diameter of the inhibition zone (DIZ) (Salmonella enterica): 30 mm
